According to BindingDB's records for doi:10.1016/j.bmc.2010.02.001 (University of Alberta, 2010):

Molecular target: LL-diaminopimelate aminotransferase, chloroplastic (Arabidopsis thaliana, UniProt Q93ZN9)
Experiment: Inhibition of Arabidopsis thaliana LL-DAP-AT expressed in Escherichia coli by aminobenzaldehyde-based assay
How it was run: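 Recombinant C-terminal His6-tagged enzyme in 1 mL cells at 0.0043 mg/mL final. Final substrates: 8.5 mM 2-oxoglutarate, 7 mM 2-aminobenzaldehyde, 2.0 mM LL-DAP (racemic DAP), in 100 mM HEPES-KOH pH 7.6. Inhibitor in DMSO at 200, 100, 50, 25, 10 and 5 µM final. A440 read every 2 min for 200 min. Initial slopes compared with the DMSO control gave percentage inhibition, from which IC50 was calculated.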

Chain of LL-diaminopimelate aminotransferase, chloroplastic (Q93ZN9 whole entry): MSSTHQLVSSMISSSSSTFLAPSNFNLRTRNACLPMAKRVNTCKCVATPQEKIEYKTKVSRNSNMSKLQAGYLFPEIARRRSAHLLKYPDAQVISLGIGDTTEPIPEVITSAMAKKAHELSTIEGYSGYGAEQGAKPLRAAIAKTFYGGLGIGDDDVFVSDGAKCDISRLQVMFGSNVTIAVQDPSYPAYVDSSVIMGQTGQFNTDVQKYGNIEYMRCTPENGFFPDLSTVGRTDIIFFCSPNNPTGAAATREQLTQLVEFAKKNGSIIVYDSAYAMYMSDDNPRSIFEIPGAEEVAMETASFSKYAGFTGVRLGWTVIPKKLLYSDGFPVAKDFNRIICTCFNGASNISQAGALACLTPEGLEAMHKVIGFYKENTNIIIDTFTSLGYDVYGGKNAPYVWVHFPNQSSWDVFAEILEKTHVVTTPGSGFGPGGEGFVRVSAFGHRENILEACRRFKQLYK

NC(N=NCc1ccc(-c2cccc([N+](=O)[O-])c2)o1)=N[N+](=O)[O-] [N'-nitro-2-((5-(3-nitrophenyl)furan-2-yl)methylene)hydrazinecarboximidamide]
IC50: > 200 µM
